Experimental data taken from ChEMBL document CHEMBL2385004, “Development of flavonoid-based inverse agonists of the key signaling receptor US28 of human cytomegalovirus” (J Med Chem, 2013).
Activity calls are given as the source filed them. No cut-off for these calls is given here.

How the values were obtained:
[1] = Inverse agonist activity at human cytomegalovirus US28 receptor transfected in HEK293T cells assessed as activation of MAPK signaling pathway after 20 to 24 hrs by luciferase-based Elk1 reporter gene assay; type: cell-based, Human betaherpesvirus 5, HEK-293T
Outline: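 HEK293T cells transiently co-transfected with Elk1 (0.1 μg), Luc (5 μg) and US28 vector (5 μg); 5 h later washed, seeded at 20,000 cells/well in DMEM, 1% FBS, 2 mM L-glutamine, 1% penicillin-streptomycin, 1% DMSO with compound; 37 °C, 5% CO2, 20–24 h; BrightGlo luminescence. 3–5 experiments in triplicate, pooled normalized sigmoid fits give EC50 and efficacy.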

[2] = Activation of MAPK signaling pathway in mock-transfected HEK293T cells at 10 uM after 20 to 24 hrs by luciferase-based Elk1 reporter gene assay relative to control; type: cell-based; conditions: Homo sapiens, HEK-293T
Outline: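 HEK293T cells transiently transfected with 0.1 μg Elk1, 5 μg Luc and empty pcDNA3 (PathDetect trans Elk1 system). After 5 h, washed, seeded at 20,000 cells/well in DMEM, 1% FBS, 2 mM L-glutamine, 1% pen-strep, 1% DMSO. Compound at 10 μM; 37 °C, 5% CO2, 20−24 h. Bright-Glo luminescence; % effect = 100% × (treated/1% DMSO control luminescence) − 100%.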

[3] = Inverse agonist activity at human cytomegalovirus US28 receptor transfected in HEK293T cells assessed as activation of MAPK signaling pathway at 10 uM after 20 to 24 hrs by luciferase-based Elk1 reporter gene assay relative to control; type: cell-based; conditions: Human betaherpesvirus 5, HEK-293T
Outline: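 HEK293T transiently transfected with 0.1 μg Elk1, 5 μg Luc and 5 μg US28 vector (PathDetect trans Elk1), reading US28-driven MAPK/Elk1 signaling. After 5 h, seeded 20,000 cells/well in DMEM, 1% FBS, 2 mM L-glutamine, 1% pen-strep, 1% DMSO with compound; 37 °C, 5% CO2, 20−24 h. Bright-Glo luciferase luminescence vs no-compound control. Triplicates, 3−5 experiments; curves normalized, pooled, fitted by nonlinear regression.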

[4] = test system: CHO; assay: Cytotoxicity against CHO cells after 48 hrs by MTS assay; type: cell-based; conditions: Cricetulus griseus
Outline: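 CHO cells plated at 10000 cells/mL and incubated overnight. Drug from DMSO stock added, final DMSO <1%. Incubated 48 h at 37 °C, 5% CO2, then MTS reagent for 4 h more. Absorbance read at 490 nm. Run in triplicate; IC50 taken from a plot of relative A490 vs drug concentration.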

[5] = Human betaherpesvirus 5, HEK-293T, read-out: EC50
[6] = Human betaherpesvirus 5, HEK-293T, read-out: pEC50 (converted)

| SMILES | EC50 ([1]; hek-293t) | Activity [2] [%] | Activity [3] | IC50 [4] [µM] | Efficacy [3] [%] | EC50 [1, 5] [µM] | EC50 [1, 6] [µM] |
| --- | --- | --- | --- | --- | --- | --- | --- |
| COc1ccccc1/C=C/C(=O)c1c(O)cccc1OCc1ccccc1 | ND(toxic) |  |  |  |  |  |  |
| COc1ccc(Cl)cc1C1CC(=O)c2ccccc2O1 (stereo unspecified) |  | -14 | inactive |  |  |  |  |
| COc1ccc(Br)cc1/C=C/C(=O)c1c(O)cccc1OC |  | 290 |  | 6.1 | -95 | 6 | 6.03 |
| COc1cc(Br)cc(-c2oc3ccccc3c(=O)c2O)c1OC |  | -28 | inactive | > 100 |  |  |  |
| COc1ccc(C)cc1-c1oc2ccccc2c(=O)c1O |  | 0 |  | 54.6 | -38 | 1.78 | 1.78 |
| COc1ccc(Br)cc1-c1oc2ccccc2c(=O)c1O |  | -11 | inactive | 88.5 |  |  |  |
| COc1ccc(Cl)cc1/C=C/C(=O)c1ccccc1O |  | -30 |  | 8.4 | -58 | 7.8 | 7.76 |
| COc1ccc(I)cc1-c1oc2ccccc2c(=O)c1O |  | -23 | inactive | 17.9 |  |  |  |
| COc1ccc(Br)cc1-c1cc(=O)c2ccccc2o1 |  | -17 |  | > 100 | -55 | 8.1 | 8.13 |
| COc1ccc(Br)cc1/C=C/C(=O)c1ccccc1O |  | -29 |  | 8.7 | -44 | 7.8 | 7.76 |
| COc1ccccc1/C=C/C(=O)c1ccccc1O |  | 8 |  | 25.5 | 67 | 1.4 | 1.45 |
| COc1ccc(I)cc1/C=C/C(=O)c1ccccc1O |  | 100 |  | 6.7 | -94 | 5.5 | 5.5 |
| COc1ccc(Br)cc1C1CC(=O)c2ccccc2O1 (stereo unspecified) |  | -5 | inactive | 67.9 |  |  |  |
| COc1cc(OC)c(-c2oc3ccccc3c(=O)c2O)cc1Br |  | -17 | inactive | 18.3 |  |  |  |
| COc1ccc(C)cc1/C=C/C(=O)c1ccccc1O |  | -4 |  | 14.2 | 52 | 10 |  |
| COc1ccc(Br)cc1-c1cc(=O)c2c(OCc3ccccc3)cccc2o1 |  | -3 |  | 96.6 | -89 | 3.5 | 3.47 |

| SMILES | EC50 ([1]; hek-293t) | Activity [2] [%] | Activity [3] | IC50 [4] [µM] | Efficacy [3] [%] | EC50 [1, 5] [µM] | EC50 [1, 6] [µM] |
| --- | --- | --- | --- | --- | --- | --- | --- |
| COc1ccccc1-c1oc2ccccc2c(=O)c1O |  | -1 |  | > 100 | -19 | 4.6 | 4.57 |
| COc1ccc(Br)cc1-c1oc2cccc(OC)c2c(=O)c1O |  | -1 | inactive | 17.3 |  |  |  |
| CCOc1ccc(Cl)cc1-c1oc2ccccc2c(=O)c1O |  | -17 |  | > 100 | -41 | 0.31 | 0.309 |
| CCOc1ccc(Cl)cc1/C=C/C(=O)c1ccccc1O |  | 33 |  | 6.8 | -76 | 6.4 | 6.46 |
| CCOc1ccc(Br)cc1/C=C/C(=O)c1ccccc1O |  | -3 |  | 7.2 | -88 | 5 | 5.01 |
| COc1ccc(Br)cc1-c1cc(=O)c2c(O)cccc2o1 |  | -16 | inactive | 75.2 |  |  |  |
| COc1ccc(Br)cc1/C=C/C(=O)c1c(O)cccc1OCc1ccccc1 | ND(toxic) |  |  | 8.1 |  |  |  |
| COc1ccc(Cl)cc1-c1oc2ccccc2c(=O)c1O |  | 2 |  | 25 | -42 | 1.32 | 1.32 |
| COc1ccc(Br)cc1/C=C/C(=O)c1ccc2ccccc2c1O |  | 35 |  | 15.6 | -92 | 2.9 | 2.88 |
| CCOc1ccc(Br)cc1-c1oc2ccccc2c(=O)c1O |  | -31 |  | 13.5 | -41 | 0.8 | 0.832 |
| COc1cc(Br)cc(/C=C/C(=O)c2ccccc2O)c1OC |  | -42 |  | 7.2 | -52 | 6.7 | 6.61 |
| COc1ccccc1-c1cc(=O)c2c(O)cccc2o1 |  | 2 | inactive | > 100 |  |  |  |
| COc1cc(OC)c(/C=C/C(=O)c2ccccc2O)cc1Br |  | 5 |  | 16.9 | -55 | 4.9 | 4.9 |
| COc1ccccc1-c1cc(=O)c2ccccc2o1 |  | 3 | inactive | 64.8 |  |  |  |
| COc1ccccc1-c1cc(=O)c2c(OCc3ccccc3)cccc2o1 |  | -40 |  | 17.5 | -49 | 7.3 | 7.24 |
